# Assay results reported in ChEMBL document CHEMBL1126013, “Synthesis and evaluation of some water-soluble prodrugs and derivatives of taxol with antitumor activity” (J Med Chem, 1992).
# Experiments:
# [1] = Solubility in water; format: physicochemical; conditions: read-out: S
# B16 [2] = test: Concentration required to inhibit the proliferation of B16 melanoma cells was determined; format: functional, cell-based; conditions: Mus musculus
# B16 [3] = test: Percentage change in cell number of B16 melanoma cells treated with 10e-5 M dose; format: functional, Mus musculus
# In short: (§1)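 B16 melanoma cells exposed to 10⁻⁵ or 10⁻⁶ M compound for 8 h, then rinsed three times with fresh medium. Cells then grown in drug-free medium for 48 h and counted. Result given as percent change relative to the cell number at time zero. Controls are the average of three experiments.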
# B16 [4] = test: Percentage change in cell number of B16 melanoma cells treated with 10e-6 M dose; format: functional, Mus musculus; in short: as §1
# B16 [5] = test: Relative effect on B16 melanoma cell proliferation was determined [IC50 (taxol)/IC50 (derivative)]; format: functional, Mus musculus
# Bos taurus = species on record: Bos taurus; test: Relative effect on microtubular assembly (Tubulin polymerized by derivative/tubulin polymerized by taxol); format: functional
# In short: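 Bovine brain tubulin, purified from microtubule-associated proteins by phosphocellulose chromatography, used at 10 μM. Turbidity followed at 350 nm. Polymer pelleted at 200000g, 37 °C, 4 min, depolymerized on ice, and protein measured by Bradford.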
# Mus musculus [6] = test: Initial average tumor weight was measured in mice induced with human mammary carcinoma at a dose of 30 mg/kg; format: functional
# In short: (§2)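 MX-1 human mammary carcinoma xenograft implanted under the renal capsule in mice. Study run at the National Cancer Institute following NIH Publication No. 84-2635. Tumor weights recorded at the start and at the end. Survivors counted after 11 days. %T/C = (Δ tumor weight treated/Δ tumor weight control) × 100 where the tumor grows, and (Δ tumor weight treated/initial control tumor weight) × 100 where it regresses.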
# Mus musculus [7] = test: Initial average tumor weight was measured in mice induced with human mammary carcinoma at a dose of 5.9 mg/Kg; format: functional; in short: as §2
# Mus musculus [8] = test: Initial average tumor weight was measured in mice induced with human mammary carcinoma at a dose of 8.9 mg/Kg; format: functional; in short: as §2
# Mus musculus [9] = test: Initial average tumor weight was measured in mice induced with human mammary carcinoma at a dose of 20 mg/Kg; format: functional; in short: as §2
# Mus musculus [10] = test: Initial average tumor weight was measured in mice induced with human mammary carcinoma at a dose of 13 mg/Kg; format: functional; in short: as §2
# Mus musculus [11] = test: Number of survivors after 11 days at a dose of 13 mg/Kg tested in 6 mice; format: functional
# In short: (§3)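 MX-1 human mammary carcinoma xenograft implanted under the renal capsule of mice. The study was run at the National Cancer Institute following the procedures of NIH Publication No. 84-2635. Average tumor weight was recorded at the start and end of treatment, and survivors were counted after 11 days. Dosed groups were compared with an untreated control group.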
# Mus musculus [12] = test: Number of survivors after 11 days at a dose of 20 mg/Kg tested in 6 mice; format: functional; in short: as §3
# Mus musculus [13] = test: Number of survivors after 11 days at a dose of 30 mg/kg tested in 6 mice; format: functional; in short: as §3
# Mus musculus [14] = test: Tumor growth or regression measured as Percent treated by control at a dose of 8.9 mg/kg to mice with MX-1 xenograft; format: functional
# In short: (§4)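 Subrenal capsule human mammary carcinoma (MX-1) xenograft in mice, run at the National Cancer Institute by NIH Publication No. 84-2635 procedures. Initial and final average tumor weights recorded, with survivors counted after 11 days. %T/C is (Δ tumor weight treated/Δ tumor weight controls)×100 for growing tumors. For regressing tumors it is (Δ tumor weight treated/initial control tumor weight)×100.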
# Mus musculus [15] = test: Tumor growth or regression measured as Percent treated by control at a dose of 20 mg/Kg to mice with MX-1 xenograft; CR refers to complete remission or when the tumor is no longer detectable; format: functional, organism-based; in short: as §2
# Mus musculus [16] = test: Tumor growth or regression measured as Percent treated by control at a dose of 30 mg/Kg to mice with MX-1 xenograft; Tox refers to toxicity or when < 65% of the animals survive the test; format: functional, organism-based; in short: as §2
# Mus musculus [17] = test: Tumor growth or regression measured as Percent treated by control at a dose of 5.9 mg/Kg to mice with MX-1 xenograft; format: functional; in short: as §4
# Mus musculus [18] = test: Tumor growth or regression measured as Percent treated by control at a dose of 13 mg/Kg to mice with MX-1 xenograft; CR refers to complete remission or when the tumor is no longer detectable; format: functional, organism-based; in short: as §2
# Mus musculus [19] = test: Number of survivors after 11 days at a dose of 5.9 mg/Kg tested in 6 mice; format: functional; in short: as §3
# Mus musculus [20] = test: Number of survivors after 11 days at a dose of 8.9 mg/Kg tested in 6 mice; format: functional; in short: as §3
# Mus musculus [21] = test: Final average tumor weight was measured in mice induced with human mammary carcinoma at a dose of 20 mg/Kg; format: functional; in short: as §2
# Mus musculus [22] = test: Final average tumor weight was measured in mice induced with human mammary carcinoma at a dose of 30 mg/kg; format: functional; in short: as §2
# Mus musculus [23] = test: Final average tumor weight was measured in mice induced with human mammary carcinoma at a dose of 5.9 mg/Kg; format: functional; in short: as §2
# Mus musculus [24] = test: Antitumor activity of taxoland the derivative against mammary carcinoma xenograft in mice; format: functional; in short: as §2
# Mus musculus [25] = test: Final average tumor weight was measured in mice induced with human mammary carcinoma at a dose of 8.9 mg/Kg; format: functional; in short: as §2
# Mus musculus [26] = test: final average tumor weight was measured in mice induced with human mammary carcinoma at a dose of 13 mg/Kg; format: functional; in short: as §4
smiles,measurement,setting,value
CC(=O)O[C@H]1C(=O)[C@@]2(C)[C@H]([C@H](OC(=O)c3ccccc3)[C@]3(O)C[C@H](OC(=O)[C@H](OC(=O)CN(C)C)[C@@H](NC(=O)c4ccccc4)c4ccccc4)C(C)=C1C3(C)C)[C@]1(OC(C)=O)CO[C@@H]1C[C@@H]2O.CS(=O)(=O)O,solubility,[1],4.83 mM
same,IC50,B16 [2],21 nM
same,Change in cell number,B16 [3],84%
same,Change in cell number,B16 [4],261%
same,Relative effect,B16 [5],0.9
same,Relative effect,Bos taurus,0.25
same,Initial average tumor weight,Mus musculus [6],0.68 mg
same,Initial average tumor weight,Mus musculus [7],0.61 mg
same,Initial average tumor weight,Mus musculus [8],0.77 mg
same,Initial average tumor weight,Mus musculus [9],0.56 mg
same,Initial average tumor weight,Mus musculus [10],0.64 mg
same,No. of survivors,Mus musculus [11],4
same,No. of survivors,Mus musculus [12],4
same,No. of survivors,Mus musculus [13],1
same,T/C,Mus musculus [14],-53%
same,T/C,Mus musculus [15],Complete remission
same,T/C,Mus musculus [16],Toxic
same,T/C,Mus musculus [17],-78%
same,T/C,Mus musculus [18],Complete remission
same,No. of survivors,Mus musculus [19],6
same,No. of survivors,Mus musculus [20],5
same,Final average tumor weight,Mus musculus [21],0 mg
same,Final average tumor weight,Mus musculus [22],0 mg
same,Final average tumor weight,Mus musculus [23],0.13 mg
same,Relative antitumor activity,Mus musculus [24],2
same,Final average tumor weight,Mus musculus [25],0.36 mg
same,Final average tumor weight,Mus musculus [26],0 mg
